Activity calls are given as the source filed them. No cut-off for these calls is given here.
Assays:
Type in all cases: functional
[1] = tested on: Blastomyces dermatitidis; test: Antifungal activity against Blastomyces dermatitidis Gilchrist & Stokes isolate 1107 at 10 ug/ml after 2 weeks (reference value: 35 mm); conditions: Gilchrist & Stokes isolate 1107, 336 h, read-out: DIZ
Outline: (§1)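 Mycelial phase grown on Sabouraud dextrose agar at 25°C. Agar pH was set to 6 before the test solution was added and was 5.0-5.5 after. Test solutions contained HOAc and Me2SO, and solvent and blank controls were included. Each quadrant was center-inoculated with a 2 × 2 mm piece of a 2-week-old mycelial culture. Colony diameter was measured weekly for 3 weeks and reported as total increments (mm). Duplicates were run.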

[2] = tested on: Blastomyces dermatitidis; test: Antifungal activity against Blastomyces dermatitidis Gilchrist & Stokes isolate 1107 at 80 ug/ml after 3 weeks (reference value: 40 mm); conditions: Gilchrist & Stokes isolate 1107, 504 h, read-out: DIZ; outline: as §1
[3] = tested on: Blastomyces dermatitidis; test: Antifungal activity against Blastomyces dermatitidis Gilchrist & Stokes isolate 1107 at 60 ug/ml after 3 weeks (reference value: 40 mm); conditions: Gilchrist & Stokes isolate 1107, 504 h, read-out: DIZ; outline: as §1
[4] = tested on: Blastomyces dermatitidis; test: Antifungal activity against Blastomyces dermatitidis Gilchrist & Stokes isolate 1107 at 40 ug/ml after 3 weeks (reference value: 40 mm); conditions: Gilchrist & Stokes isolate 1107, 504 h, read-out: DIZ; outline: as §1
[5] = tested on: Histoplasma capsulatum; test: Antifungal activity against Histoplasma capsulatum Darling isolate 1106 at 80 ug/ml after 1 week (reference value: 14 mm); conditions: Darling isolate 1106, 168 h, read-out: DIZ
[6] = tested on: Histoplasma capsulatum; test: Antifungal activity against Histoplasma capsulatum Darling isolate 1106 at 40 ug/ml after 1 week (reference value: 14 mm); conditions: Darling isolate 1106, 168 h, read-out: DIZ
[7] = tested on: Histoplasma capsulatum; test: Antifungal activity against Histoplasma capsulatum Darling isolate 1106 at 100 ug/ml after 2 weeks (reference value: 25 mm); conditions: Darling isolate 1106, 336 h, read-out: DIZ
[8] = tested on: Histoplasma capsulatum; test: Antifungal activity against Histoplasma capsulatum Darling isolate 1106 at 80 ug/ml after 2 weeks (reference value: 25 mm); conditions: Darling isolate 1106, 336 h, read-out: DIZ
[9] = tested on: Histoplasma capsulatum; test: Antifungal activity against Histoplasma capsulatum Darling isolate 1106 at 60 ug/ml after 2 weeks (reference value: 25 mm); conditions: Darling isolate 1106, 336 h, read-out: DIZ
[10] = tested on: Histoplasma capsulatum; test: Antifungal activity against Histoplasma capsulatum Darling isolate 1106 at 40 ug/ml after 2 weeks (reference value: 25 mm); conditions: Darling isolate 1106, 336 h, read-out: DIZ
[11] = tested on: Histoplasma capsulatum; test: Antifungal activity against Histoplasma capsulatum Darling isolate 1106 at 100 ug/ml after 3 weeks (reference value: 31 mm); conditions: Darling isolate 1106, 504 h, read-out: DIZ
[12] = tested on: Histoplasma capsulatum; test: Antifungal activity against Histoplasma capsulatum Darling isolate 1106 at 60 ug/ml after 3 weeks (reference value: 31 mm); conditions: Darling isolate 1106, 504 h, read-out: DIZ
[13] = tested on: Histoplasma capsulatum; test: Antifungal activity against Histoplasma capsulatum Darling isolate 1106 at 40 ug/ml after 3 weeks (reference value: 31 mm); conditions: Darling isolate 1106, 504 h, read-out: DIZ
[14] = tested on: Histoplasma capsulatum; test: Antifungal activity against Histoplasma capsulatum Darling isolate 1106 at 10 ug/ml after 3 weeks (reference value: 31 mm); conditions: Darling isolate 1106, 504 h, read-out: DIZ
[15] = tested on: Blastomyces dermatitidis; test: Antifungal activity against Blastomyces dermatitidis Gilchrist & Stokes isolate 1099 at 80 ug/ml after 1 week (reference value: 14 mm)
[16] = tested on: Blastomyces dermatitidis; test: Antifungal activity against Blastomyces dermatitidis Gilchrist & Stokes isolate 1099 at 60 ug/ml after 1 week (reference value: 14 mm)
[17] = tested on: Blastomyces dermatitidis; test: Antifungal activity against Blastomyces dermatitidis Gilchrist & Stokes isolate 1099 at 10 ug/ml after 1 week (reference value: 14 mm); outline: as §1
[18] = tested on: Blastomyces dermatitidis; test: Antifungal activity against Blastomyces dermatitidis Gilchrist & Stokes isolate 1099 at 60 ug/ml after 2 weeks (reference value: 27 mm); outline: as §1
[19] = tested on: Blastomyces dermatitidis; test: Antifungal activity against Blastomyces dermatitidis Gilchrist & Stokes isolate 1099 at 10 ug/ml after 2 weeks (reference value: 27 mm); conditions: Gilchrist & Stokes isolate 1099, 336 h, read-out: DIZ; outline: as §1
[20] = tested on: Blastomyces dermatitidis; test: Antifungal activity against Blastomyces dermatitidis Gilchrist & Stokes isolate 1099 at 80 ug/ml after 3 weeks (reference value: 34 mm); conditions: Gilchrist & Stokes isolate 1099, 504 h, read-out: DIZ; outline: as §1
[21] = tested on: Blastomyces dermatitidis; test: Antifungal activity against Blastomyces dermatitidis Gilchrist & Stokes isolate 1107 at 100 ug/ml after 1 week (reference value: 20 mm)
[22] = tested on: Blastomyces dermatitidis; test: Antifungal activity against Blastomyces dermatitidis Gilchrist & Stokes isolate 1107 at 80 ug/ml after 1 week (reference value: 20 mm)
[23] = tested on: Blastomyces dermatitidis; test: Antifungal activity against Blastomyces dermatitidis Gilchrist & Stokes isolate 1107 at 60 ug/ml after 1 week (reference value: 20 mm)
[24] = tested on: Blastomyces dermatitidis; test: Antifungal activity against Blastomyces dermatitidis Gilchrist & Stokes isolate 1107 at 40 ug/ml after 1 week (reference value: 20 mm)
[25] = tested on: Blastomyces dermatitidis; test: Antifungal activity against Blastomyces dermatitidis Gilchrist & Stokes isolate 1107 at 20 ug/ml after 1 week (reference value: 20 mm); outline: as §1
[26] = tested on: Blastomyces dermatitidis; test: Antifungal activity against Blastomyces dermatitidis Gilchrist & Stokes isolate 1107 at 10 ug/ml after 1 week (reference value: 20 mm); outline: as §1
[27] = tested on: Blastomyces dermatitidis; test: Antifungal activity against Blastomyces dermatitidis Gilchrist & Stokes isolate 1107 at 100 ug/ml after 2 weeks (reference value: 35 mm); conditions: Gilchrist & Stokes isolate 1107, 336 h, read-out: DIZ; outline: as §1
[28] = tested on: Blastomyces dermatitidis; test: Antifungal activity against Blastomyces dermatitidis Gilchrist & Stokes isolate 1107 at 80 ug/ml after 2 weeks (reference value: 35 mm); conditions: Gilchrist & Stokes isolate 1107, 336 h, read-out: DIZ; outline: as §1
[29] = tested on: Blastomyces dermatitidis; test: Antifungal activity against Blastomyces dermatitidis Gilchrist & Stokes isolate 1107 at 60 ug/ml after 2 weeks (reference value: 35 mm); conditions: Gilchrist & Stokes isolate 1107, 336 h, read-out: DIZ; outline: as §1
[30] = tested on: Blastomyces dermatitidis; test: Antifungal activity against Blastomyces dermatitidis Gilchrist & Stokes isolate 1107 at 40 ug/ml after 2 weeks (reference value: 35 mm); conditions: Gilchrist & Stokes isolate 1107, 336 h, read-out: DIZ; outline: as §1
[31] = tested on: Histoplasma capsulatum; test: Antifungal activity against Histoplasma capsulatum Darling isolate 1098 at 60 ug/ml after 1 week (reference value: 12 mm); conditions: Darling isolate 1098, 168 h, read-out: DIZ
[32] = tested on: Histoplasma capsulatum; test: Antifungal activity against Histoplasma capsulatum Darling isolate 1098 at 20 ug/ml after 1 week (reference value: 12 mm); conditions: Darling isolate 1098, 168 h, read-out: DIZ
[33] = tested on: Histoplasma capsulatum; test: Antifungal activity against Histoplasma capsulatum Darling isolate 1098 at 100 ug/ml after 2 weeks (reference value: 21 mm); conditions: Darling isolate 1098, 336 h, read-out: DIZ
[34] = tested on: Histoplasma capsulatum; test: Antifungal activity against Histoplasma capsulatum Darling isolate 1098 at 80 ug/ml after 2 weeks (reference value: 21 mm); conditions: Darling isolate 1098, 336 h, read-out: DIZ
[35] = tested on: Histoplasma capsulatum; test: Antifungal activity against Histoplasma capsulatum Darling isolate 1098 at 40 ug/ml after 2 weeks (reference value: 21 mm); conditions: Darling isolate 1098, 336 h, read-out: DIZ
[36] = tested on: Histoplasma capsulatum; test: Antifungal activity against Histoplasma capsulatum Darling isolate 1098 at 20 ug/ml after 2 weeks (reference value: 21 mm); conditions: Darling isolate 1098, 336 h, read-out: DIZ
[37] = tested on: Histoplasma capsulatum; test: Antifungal activity against Histoplasma capsulatum Darling isolate 1098 at 100 ug/ml after 3 weeks (reference value: 28 mm); conditions: Darling isolate 1098, 504 h, read-out: DIZ
[38] = tested on: Histoplasma capsulatum; test: Antifungal activity against Histoplasma capsulatum Darling isolate 1098 at 80 ug/ml after 3 weeks (reference value: 28 mm); conditions: Darling isolate 1098, 504 h, read-out: DIZ
[39] = tested on: Histoplasma capsulatum; test: Antifungal activity against Histoplasma capsulatum Darling isolate 1098 at 60 ug/ml after 3 weeks (reference value: 28 mm); conditions: Darling isolate 1098, 504 h, read-out: DIZ
[40] = tested on: Histoplasma capsulatum; test: Antifungal activity against Histoplasma capsulatum Darling isolate 1098 at 40 ug/ml after 3 weeks (reference value: 28 mm); conditions: Darling isolate 1098, 504 h, read-out: DIZ

## C[C@@H]1[C@H](O)[C@@H](C)/C=C/C=C/C=C/C=C/C=C/C=C/C=C/[C@H](O[C@@H]2O[C@H](C)[C@@H](O)[C@H](N)[C@@H]2O)C[C@@H]2O[C@](O)(C[C@@H](O)C[C@@H](O)[C@H](O)CC[C@@H](O)C[C@@H](O)CC(=O)O[C@H]1C)C[C@H](O)[C@H]2C(=O)O [AMPHOTERICIN B]
[1]
  zone of inhibition at 10 µg/mL: 9 mm
[2]
  zone of inhibition at 80 µg/mL: 15 mm
[3]
  zone of inhibition at 60 µg/mL: 14 mm
[4]
  zone of inhibition at 40 µg/mL: 13 mm
[5]
  zone of inhibition at 80 µg/mL: 5 mm
[6]
  zone of inhibition at 40 µg/mL: 6 mm
[7]
  zone of inhibition at 100 µg/mL: 6 mm
[8]
  zone of inhibition at 80 µg/mL: 7 mm
[9]
  zone of inhibition at 60 µg/mL: 9 mm
[10]
  zone of inhibition at 40 µg/mL: 9 mm
[11]
  zone of inhibition at 100 µg/mL: 10 mm
[12]
  zone of inhibition at 60 µg/mL: 13 mm
[13]
  zone of inhibition at 40 µg/mL: 13 mm
[14]
  zone of inhibition at 10 µg/mL: 17 mm
[15]
  Activity: Active
[16]
  Activity: Active
[17]
  Activity: Active
[18]
  Activity: Active
[19]
  zone of inhibition at 10 µg/mL: 6 mm
[20]
  zone of inhibition at 80 µg/mL: 2 mm
[21]
  Activity: Active
[22]
  Activity: inactive
[23]
  Activity: inactive
[24]
  Activity: inactive
[25]
  Activity: inactive
[26]
  Activity: inactive
[27]
  zone of inhibition at 100 µg/mL: 6 mm
[28]
  zone of inhibition at 80 µg/mL: 10 mm
[29]
  zone of inhibition at 60 µg/mL: 10 mm
[30]
  zone of inhibition at 40 µg/mL: 14 mm
[31]
  zone of inhibition at 60 µg/mL: 4 mm
[32]
  zone of inhibition at 20 µg/mL: 8 mm
[33]
  zone of inhibition at 100 µg/mL: 8 mm
[34]
  zone of inhibition at 80 µg/mL: 10 mm
[35]
  zone of inhibition at 40 µg/mL: 11 mm
[36]
  zone of inhibition at 20 µg/mL: 12 mm
[37]
  zone of inhibition at 100 µg/mL: 14 mm
[38]
  zone of inhibition at 80 µg/mL: 14 mm
[39]
  zone of inhibition at 60 µg/mL: 13 mm
[40]
  zone of inhibition at 40 µg/mL: 16 mm

Reference: ChEMBL document CHEMBL3272198, “Preparation and in vitro antifungal activities of some quinolizidine derived hemiaminals and beta-tert-amino sulfides” (1976)
